As a reminder, the Ki is the equilibrium dissociation constant of an inhibitor or competing ligand from its target. As usually defined, the EC50 is the midpoint of the concentration-response curve. As a reminder, the logD is the decadic logarithm of the distribution of all forms, ionised or not, between an organic phase and buffer at a given pH. A higher logD goes with higher lipophilicity.

These results are taken from ChEMBL document CHEMBL2046346, “Discovery of phenylpropanoic acid derivatives containing polar functionalities as potent and orally bioavailable G protein-coupled receptor 40 agonists for the treatment of type 2 diabetes” (J Med Chem, 2012).

Active and inactive are the calls of the source. The calls are words filed in the database; no cut-off is given here.

For data set [1], the species on record is Rattus norvegicus. Put plainly: Insulinotropic activity in rat INS1(833/15) cells assessed as increase in insulin secretion at 30 uM after 2 hrs by competitive enzyme immunoassay in the presence of 11 mM glucose. In kind it is functional, cell-based. The essentials:
(§1)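 INS-1 833/15 cells seeded on poly-L-lysine, cultured 2 days, preincubated in KRBH (0.2% FFA-free BSA) with 1 mM glucose, then 2 h in KRBH at 1–16 mM glucose with or without compound (DMSO vehicle). Secreted insulin by EIA; expressed as fold over 1 mM glucose alone, mean ± SD (n = 3–6).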

Data set [2] relates to Rattus norvegicus. The experiment in a line: Induction of hypoglycemia in fasted Sprague-Dawley rat assessed as decrease in plasma glucose level below normal fasting level at 10 mg/kg, po. Type of data set: organism-based. To be noted: in vivo. Set-up: dose 10 mg/kg, route oral. The method in brief: (§2)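 Eight-week-old male SD rats fasted overnight, grouped by body weight (n = 6), single oral dose in 0.5% methylcellulose vehicle; tail-vein blood before and 0.5, 1, 2, 3 h after dosing; plasma glucose by analyzer, insulin by ELISA; mean ± SD.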

The species entered for data set [3] is Rattus norvegicus. The experiment in a line: Insulinotropic activity in rat INS1(833/15) cells assessed as increase in insulin secretion at 30 uM after 2 hrs by competitive enzyme immunoassay in the presence of low concentration of glucose. In kind it is functional, cell-based. The method in brief: as §1
Data set [4] is filed under the species Rattus norvegicus. The experiment in a line: Insulinotropic activity in rat INS1(833/15) cells assessed as increase in insulin secretion at 30 uM after 2 hrs by competitive enzyme immunoassay in the presence of 16 mM glucose. Type of data set: functional, cell-based. The essentials:
as §1

The subject of data set [5] is Rattus norvegicus. The experiment in a line: Induction of hypoglycemia in fasted Sprague-Dawley rat assessed as increase in insulin secretion level at 30 mg/kg, po after 30 mins. In kind it is organism-based. Set-up: dose 30 mg/kg, route oral. To be noted: in vivo, 0.5 h. The essentials: as §2
For data set [6], the system named is HepG2. The experiment in a line: Induction of apoptosis in human HepG2 cells assessed as caspase 3/7 activity at 10 uM after 24 hrs by caspase Glo assay relative to staurosporine. Type of data set: cell-based. To be noted: hepg2, 24 h. The essentials:
(§3)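 HepG2 cells seeded 2 × 10^4/well, treated 1 day in DMEM with 0.5% FBS, 2 mM L-glutamine, 1 mM pyruvate. Caspase-Glo 3/7 luminescence; activity = (compound − 1% DMSO)/(30 μM staurosporine − 1% DMSO) ×100, n = 3.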

For data set [7], the target named is Free fatty acid receptor 1 (Rattus norvegicus, UniProt Q8K3T4). The experiment in a line: Displacement of 3-[4-({2',6'-dimethyl-6-[(4-[3H])phenylmethoxy]biphenyl-3-yl}methoxy)phenyl] propanoic acid from rat GPR40 receptor expressed in CHO cell membrane after 90 mins by liquid scintillation counting in the presence of 0.2% BSA. In kind it is cell membranes. The method in brief: (§4)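 Membranes from CHO lines stably expressing human or rat GPR40, buffer 25 mmol/L Tris-HCl pH 7.5, 5 mmol/L EDTA, protease inhibitors, 0.05% CHAPS, 0.2% fatty-acid-free BSA. Tritiated ligand at 2 or 6 nmol/L with graded test compound, 90 min room temperature, GF/C filtration, scintillation counting. Nonspecific binding: 10 μmol/L unlabeled ligand. IC50 by nonlinear regression, Ki = IC50/(1+[L]/Kd).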

The nature of data set [8]: Cytotoxicity against human HepG2 cells assessed as intracellular ATP level at 30 uM after 24 hrs by ATPlite assay relative to control. In kind it is cell-based. To be noted: read-out: Activity. The method in brief: (§5)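 HepG2 cells seeded 2 × 10^4/well, treated 1 day in DMEM with 0.5% FBS, 2 mM L-glutamine, 1 mM pyruvate. ATP measured by ATPlite luminescence; % of 1% DMSO control (RLU ratio ×100), n = 3.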

The nature of data set [9]: Cytotoxicity against human HepG2 cells assessed as intracellular ATP level at 10 uM after 24 hrs by ATPlite assay relative to control. In kind it is cell-based. To be noted: read-out: Activity. The essentials:
as §5
(In ATP-based viability assays light output follows the ATP content of the culture.)

In data set [10] the test system is Rattus norvegicus. The experiment in a line: Insulinotropic activity in po dosed fasted Wistar fatty rat assessed as increase in insulin secretion administered 30 mins prior to glucose-challenge by oral glucose tolerance test relative to vehicle treated control. In kind it is functional, organism-based. The method in brief: (§6)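 Thirteen-week-old female Wistar fatty rats, overnight fasted, grouped on body weight, PG, TG, NEFA (n = 6). Oral dose (0.1–1 mg/kg, 0.5% methylcellulose vehicle) 30 min before oral glucose 1 g/kg; tail-vein blood at 0, 10, 30, 60, 120 min; plasma glucose by analyzer, insulin by RIA.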

Data set [11] concerns Rattus norvegicus. Put plainly: Insulinotropic activity in fasted Wistar fatty rat assessed as decrease in blood glucose level at 0.3 mg/kg, po administered 30 mins prior to glucose-challenge by oral glucose tolerance test relative to vehicle treated control. In kind it is functional, organism-based. Set-up: dose 0.3 mg/kg. The essentials:
as §6

Data set [12] deals with Rattus norvegicus. Put plainly: Insulinotropic activity in po dosed fasted Wistar fatty rat assessed as decrease in blood glucose level administered 30 mins prior to glucose-challenge by oral glucose tolerance test relative to vehicle treated control. Type of data set: functional, organism-based. The essentials: as §6
The test system of data set [13] is Rattus norvegicus. Put plainly: Induction of hypoglycemia in fasted Sprague-Dawley rat assessed as increase in insulin secretion level at 30 mg/kg, po after 30 mins. To be noted: in vivo, 0.5 h.
The target in data set [14] is T1, Free fatty acid receptor 1 (Homo sapiens, UniProt O14842). Put plainly: Agonist activity at human GPR40 receptor expressed in CHO cells assessed as increase in intracellular calcium level for 90 secs by FLIPR assay in the presence of 0.1% BSA. In kind it is functional, cell-based. The method in brief:
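CHO dhfr cells stably expressing human GPR40 plated overnight, loaded 60 min at 37 °C with Fluo 4 AM (2.5 μg/mL), 2.5 mmol/L probenecid, 0.1% fatty acid-free BSA. Ca2+ rise after compound addition read 90 s; response scaled between vehicle (0%) and 10 μM γ-linolenic acid (100%).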
(Calcium assays in cells follow changes in intracellular calcium, usually with a dye or a luminescent sensor.)

Data set [15] has as its system HepG2. Put plainly: Induction of apoptosis in human HepG2 cells assessed as caspase 3/7 activity at 30 uM after 24 hrs by caspase Glo assay relative to staurosporine. Type of data set: cell-based. The settings on record: hepg2, 24 h. The method in brief:
as §3

Data set [16] deals with T1, Free fatty acid receptor 1. Put plainly: Displacement of 3-[4-({2',6'-dimethyl-6-[(4-[3H])phenylmethoxy]biphenyl-3-yl}methoxy)phenyl] propanoic acid from human GPR40 receptor expressed in CHO cell membrane after 90 mins by liquid scintillation counting in the presence of 0.2% BSA. In kind it is cell membranes. The method in brief:
as §4

A short description of data set [17]: Metabolic stability in human hepatic microsomes. In kind it is ADME. To be noted: liver microsomes, read-out: Stability. A general note: Microsomes from liver hold many membrane-bound enzymes, among them those of drug oxidation.
Data set [18] in a line: Lipophilicity, log D of the compound by RP-HPLC analysis. Type of data set: physicochemical.
In data set [19] the test system is Rattus norvegicus. The experiment in a line: Induction of hypoglycemia in fasted Sprague-Dawley rat assessed as decrease in plasma glucose level below normal fasting level at 30 mg/kg, po. In kind it is organism-based. Set-up: dose 30 mg/kg, route oral. To be noted: in vivo. The method in brief: as §2
The subject of data set [20] is Rattus norvegicus. Put plainly: Toxicity in rat assessed as adverse effect at 15 to 150 mg/kg, po after 4 weeks. Set-up: dose 15-150 mg/kg, route oral. The settings on record: in vivo, 672 h. Type of data set: organism-based. The method in brief:
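Normal rats dosed orally at 15, 50 and 150 mg/kg for 4 weeks; adverse effects recorded.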

The species named for data set [21] is Rattus norvegicus. The experiment in a line: Insulinotropic activity in rat INS1(833/15) cells assessed as increase in insulin secretion at 1 uM after 2 hrs by competitive enzyme immunoassay in the presence of 4 mM glucose. In kind it is functional, cell-based. The essentials: as §1
The species entered for data set [22] is Rattus norvegicus. Put plainly: Insulinotropic activity in rat INS1(833/15) cells assessed as increase in insulin secretion at 1 uM after 2 hrs by competitive enzyme immunoassay in the presence of >6 mM glucose. In kind it is functional, cell-based. The essentials:
as §1

The species named for data set [23] is Rattus norvegicus. The experiment in a line: Insulinotropic activity in rat INS1(833/15) cells assessed as increase in insulin secretion at >0.1 uM after 2 hrs by competitive enzyme immunoassay in the presence of 11 mM glucose. Type of data set: functional, cell-based. The method in brief:
as §1

The species named for data set [24] is Rattus norvegicus. Put plainly: Insulinotropic activity in rat INS1(833/15) cells assessed as increase in insulin secretion at 1 uM after 2 hrs by competitive enzyme immunoassay in the presence of 16 mM glucose. In kind it is functional, cell-based. The method in brief: as §1
Data set [25] is filed under the species Rattus norvegicus. Put plainly: Insulinotropic activity in rat INS1(833/15) cells assessed as increase in insulin secretion at 1 uM after 2 hrs by competitive enzyme immunoassay in the presence of 1 mM glucose. In kind it is functional, cell-based. The essentials:
as §1

Data set [26] is filed under the species Rattus norvegicus. The experiment in a line: Insulinotropic activity in rat INS1(833/15) cells assessed as increase in insulin secretion after 2 hrs by competitive enzyme immunoassay in the presence of 11 mM glucose. Type of data set: functional, cell-based. The essentials:
as §1

For data set [27], the species on record is Rattus norvegicus. Put plainly: Insulinotropic activity in rat INS1(833/15) cells assessed as increase in insulin secretion at 10 uM after 2 hrs by competitive enzyme immunoassay in the presence of low concentration of glucose. In kind it is functional, cell-based. The method in brief: as §1
The species entered for data set [28] is Rattus norvegicus. The experiment in a line: Insulinotropic activity in rat INS1(833/15) cells assessed as increase in insulin secretion at 10 uM after 2 hrs by competitive enzyme immunoassay in the presence of 11 mM glucose. Type of data set: functional, cell-based. The essentials:
as §1

Data set [29] is filed under the species Rattus norvegicus. The experiment in a line: Insulinotropic activity in rat INS1(833/15) cells assessed as increase in insulin secretion at 10 uM after 2 hrs by competitive enzyme immunoassay in the presence of 16 mM glucose. Type of data set: functional, cell-based. The method in brief:
as §1

T1 sequence (O14842 whole entry): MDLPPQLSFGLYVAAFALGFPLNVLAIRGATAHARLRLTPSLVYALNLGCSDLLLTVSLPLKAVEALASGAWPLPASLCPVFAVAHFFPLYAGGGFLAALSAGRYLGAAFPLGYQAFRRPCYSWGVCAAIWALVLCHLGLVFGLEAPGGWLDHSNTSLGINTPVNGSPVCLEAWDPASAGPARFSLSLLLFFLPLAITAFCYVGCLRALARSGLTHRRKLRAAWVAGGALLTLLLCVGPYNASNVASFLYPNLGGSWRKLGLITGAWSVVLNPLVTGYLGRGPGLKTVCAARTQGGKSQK
Chain of Free fatty acid receptor 1 (Rattus norvegicus, UniProt Q8K3T4) (Q8K3T4 whole entry): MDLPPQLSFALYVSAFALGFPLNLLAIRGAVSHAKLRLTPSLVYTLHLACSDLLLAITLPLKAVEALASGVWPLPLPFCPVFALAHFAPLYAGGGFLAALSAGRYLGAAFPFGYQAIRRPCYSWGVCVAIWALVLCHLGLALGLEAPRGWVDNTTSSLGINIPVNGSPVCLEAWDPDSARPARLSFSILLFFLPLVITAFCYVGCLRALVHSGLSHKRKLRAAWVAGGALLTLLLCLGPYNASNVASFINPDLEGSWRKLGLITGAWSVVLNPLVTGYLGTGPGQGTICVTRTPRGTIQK

In the case of `COc1ccc(Cl)cc1C(=O)NCCc1ccc(S(=O)(=O)NC(=O)NC2CCCCC2)cc1` [GLYBURIDE], the outcome in the data set filed under Rattus norvegicus [1], in the data set filed under Rattus norvegicus [3] and in the data set filed under Rattus norvegicus [4] was Active. The Activity entry in the data set with Rattus norvegicus [2] and in the data set on Rattus norvegicus [5] was “Toxic” in each case.
Turning to `Cc1cc(OCC2(O)CCS(=O)(=O)CC2)cc(C)c1-c1cccc(CNc2ccc(CCC(=O)O)c(F)c2)c1`, the Activity with HepG2 [6] is 0.8%; in the data set with Rattus norvegicus [10] it was “Dose-dependent effect”; in the data set on Rattus norvegicus [12], “Dose-dependent effect”; in the data set with Rattus norvegicus [13] it was “Toxic”; in the data set with HepG2 [15], 0.5%; in the data set with Rattus norvegicus [19] it was “Non-toxic”. Besides, the Activity result in the data set with Rattus norvegicus [20] is “Non-toxic”. Further, the results for the Ki in [7] and in [16] were 4.5 nM and 19 nM, respectively. For the same compound, the viability at 24 h, 30 µM in [8] was found to be 75.9%. Besides, in [9], the viability at 24 h, 10 µM turned out to be 88.1%. The outcome in the data set with Rattus norvegicus [11] was Active. In addition, the EC50 in data set [14] was found to be 29 nM. Also, in [17], the microsomal CLint is 2 µL/min/mg. In [18], this compound displayed a log distribution coefficient (logD) of 2.14.
`Cc1cc(OC2CCS(=O)(=O)CC2)cc(C)c1-c1cccc(COc2ccc(CCC(=O)O)c(F)c2)c1`: the Activity is -0.5% in the data set with HepG2 [6], 28.9% in the data set with HepG2 [15] and “Dose-dependent effect” in the data set filed under Rattus norvegicus [26]. Also, the outcome in the data set listed under Rattus norvegicus [21] and in the data set listed under Rattus norvegicus [25] was inactive. Besides, the Ki in data set [7] is 6.4 nM; in data set [16] it was 16 nM. Moreover, the viability at 24 h, 30 µM in [8] was 38%. For the same compound, the outcome in the data set filed under Rattus norvegicus [22], in the data set filed under Rattus norvegicus [23] and in the data set filed under Rattus norvegicus [24] was Active. Besides, the viability at 24 h, 10 µM in data set [9] amounted to 79.8%. For the same compound, the EC50 in data set [14] came out at 25 nM. In addition, the microsomal CLint in data set [17] is 3 µL/min/mg. This compound displayed a logD in [18] of 3.06.
For the compound `CC(C)[C@H]1CC[C@H](C(=O)N[C@H](Cc2ccccc2)C(=O)O)CC1`, the result in the data set listed under Rattus norvegicus [27], in the data set filed under Rattus norvegicus [28] and in the data set filed under Rattus norvegicus [29] was Active.
